ChEMBL document CHEMBL1123711, “Substituted 1,2,3,4-tetrahydroaminonaphthols: antihypertensive agents, calcium channel blockers, and adrenergic receptor blockers with catecholamine-depleting effects” (J Med Chem, 1987)
Active and inactive are the calls of the source. The calls are words filed in the database; no cut-off is given here.

Legend:
Rattus norvegicus [1] = experiment: Antihypertensive activity as percent maximum (over 24 hr) decrease in blood pressure at 135 umol/kg, perorally (~40-50 mg/kg) in 5 spontaneously hypertensive rats (SHR); assay type: functional
Oryctolagus cuniculus = species: Oryctolagus cuniculus; experiment: Calcium channel blocking activity in vitro in rabbit thoracic aorta preparation (n=4) by using linear regression analysis; assay type: functional
Summary of the method: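 Rabbit thoracic aorta strips held under a 4-g preload in PSS at 37 °C, pH 7.35, gassed with 95% O2/5% CO2, equilibrated ≥1 h. Contraction by high-K+ (100 mM) PSS with Na+ reduced equimolarly. At plateau, cumulative test concentrations were added and relaxation was normalized to initial tension. IC50 by regression on the linear part of the concentration–response curve.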

Rattus norvegicus [2] = experiment: Antihypertensive activity as percent maximum (0-6 hr) decrease in blood pressure at 135 umol/kg, perorally (~40-50 mg/kg) in 5 spontaneously hypertensive rats (SHR); assay type: functional
Rattus norvegicus [3] = experiment: Antihypertensive activity as percent maximum (0-6 hr) decrease in blood pressure at 135 umol/kg po (~40-50 mg/kg) in 5 spontaneously hypertensive rats (SHR); assay type: functional
Rattus norvegicus [4] = experiment: Percent Catecholamine-depletion in brain by administering a dose of 2 x 45 umol/kg, perorally to 4 spontaneously hypertensive rats (SHR).; assay type: functional
Summary of the method: (§1)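 SHR given two oral doses of 45 µmol/kg, 17 h apart. Rats decapitated 4 h after the second dose; hearts and brains quickly removed and frozen. Tissue extracts in glutathione centrifuged at 0 °C, and the protein-free supernatant diluted and assayed in duplicate for catecholamines by radioenzymatic kit.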

Rattus norvegicus [5] = experiment: Antihypertensive activity as percent average (over 24 hr) decrease in blood pressure at 135 umol/kg po (~40-50 mg/kg) in 5 spontaneously hypertensive rats (SHR); assay type: functional
[6] = target: Adrenergic receptor alpha; experiment: Compound was evaluated for the alpha-Adrenoceptor pA2 blocking activity in vitro in rabbit thoracic aorta; assay type: functional, tissue-based, Oryctolagus cuniculus
Rattus norvegicus [7] = experiment: Percent Catecholamine-depletion in heart by administering a dose of 2 x 45 umol/kg, perorally to 4 spontaneously hypertensive rats (SHR).; assay type: functional; summary of the method: as §1
Rattus norvegicus [8] = experiment: Antihypertensive activity as percent average (0-24 hr) decrease in blood pressure at 45 umol/kg po (~22 mg/kg) in 4 spontaneously hypertensive rats (SHR); assay type: functional
Rattus norvegicus [9] = experiment: Antihypertensive activity as percent maximum (0-6 hr) decrease in blood pressure at 45 umol/kg po (~22 mg/kg) in 4 spontaneously hypertensive rats (SHR); assay type: functional
Canis familiaris = species: Canis familiaris; experiment: Compound was evaluated for the slow action potential blockade in canine Purkinje fibers in vitro (n = 4)
Rattus norvegicus [10] = experiment: Antihypertensive activity as percent maximum (0-6 hr) decrease in blood pressure at 45 umol/kg poin 5 spontaneously hypertensive rats (SHR); assay type: functional
Rattus norvegicus [11] = experiment: Antihypertensive activity as percent maximum (over 24 hr decrease in blood pressure at 135 umol/kg, perorally (~40-50 mg/kg) in 5 spontaneously hypertensive rats (SHR); assay type: functional
Rattus norvegicus [12] = experiment: Antihypertensive activity as percent maximum (over 24 h) decrease in blood pressure at 135 umol/kg, perorally (~40-50 mg/kg) in 5 spontaneously hypertensive rats (SHR); assay type: functional
Rattus norvegicus [13] = experiment: Antihypertensive activity as percent maximum (0-6 hr) decrease in blood pressure at 135 umol/kg, perorally (~40-50 mg/kg) in 5 spontaneously hypertensive rats (SHR); NA denotes no activity; assay type: functional, organism-based
Rattus norvegicus [14] = experiment: Antihypertensive activity as percent maximum (over 24 hr) decrease in blood pressure at 135 umol/kg, perorally (~40-50 mg/kg) in 5 spontaneously hypertensive rats (SHR); NA denotes no activity; assay type: functional, organism-based
Rattus norvegicus [15] = experiment: Antihypertensive activity as percent average (over 24 hr) decrease in blood pressure at 135 umol/kg po (~40-50 mg/kg) in 5 spontaneously hypertensive rats (SHR); NA denotes not active; assay type: functional, organism-based
Rattus norvegicus [16] = experiment: Antihypertensive activity as percent maximum (0-6 hr) decrease in blood pressure at 135 umol/kg po (~40-50 mg/kg) in 5 spontaneously hypertensive rats (SHR); NA denotes not active; assay type: functional, organism-based

IC50 (Oryctolagus cuniculus) | SMILES | Decrease (Rattus norvegicus [1]) | Decrease (Rattus norvegicus [2]) | also measured
9400 nM | COc1cc2c(cc1OC)C[C@H](O)[C@@H](NC(=O)CC(c1ccccc1)c1ccccc1)C2 | 16% | 6% | 
400 nM | COc1cc2c(cc1OC)C[C@H](O)[C@@H](NCCC(c1ccccc1)c1ccccc1)C2.Cl |  |  | Decrease (Rattus norvegicus [3]): 32%; Depletion (Rattus norvegicus [4]): 0%; Decrease (Rattus norvegicus [5]): 34%; pA2 [6]: 6; Depletion (Rattus norvegicus [7]): 97%; Average (Rattus norvegicus [8]): 25%; Max (Rattus norvegicus [9]): 21%; IC50 (Canis familiaris): 270 nM
19600 nM | Cl.Oc1cc2c(cc1O)C[C@H](O)[C@@H](NCCC(c1ccccc1)c1ccccc1)C2 |  |  | Decrease (Rattus norvegicus [5]): 30%; Decrease (Rattus norvegicus [10]): 29%
5500 nM | COc1ccc(OC)c2c1C[C@H](NCCCc1ccccc1)[C@@H](O)C2.Cl |  | 14% | Decrease (Rattus norvegicus [11]): 14%
800 nM | COc1ccc(OC)c2c1C[C@H](NCCCC(c1ccccc1)c1ccccc1)[C@@H](O)C2.Cl | 10% | 6% | 
200 nM | COc1cc2c(cc1OC)C[C@H](NCCC(c1ccccc1)c1ccccc1)CC2.Cl |  |  | Decrease (Rattus norvegicus [3]): 11%; Decrease (Rattus norvegicus [5]): 12%
1000 nM | Cc1cc2c(cc1C)C[C@H](O)[C@@H](NCCC(c1ccccc1)c1ccccc1)C2.Cl | 32% | 17% | 
400 nM | Cl.O[C@H]1Cc2ccccc2C[C@@H]1NCCC(c1ccccc1)c1ccccc1 | 8% | 11% | 
300 nM | COc1ccc(CCN(C)CCCC(C#N)(c2ccc(OC)c(OC)c2)C(C)C)cc1OC (centres undefined) |  |  | Decrease (Rattus norvegicus [3]): 40%; Decrease (Rattus norvegicus [5]): 32%; Depletion (Rattus norvegicus [7]): 75%; Average (Rattus norvegicus [8]): 21%; Max (Rattus norvegicus [9]): 16%; IC50 (Canis familiaris): 110 nM
2500 nM | COc1cc2c(cc1OC)C[C@H](O)[C@@H](NCCC(c1ccccc1)C(C)C)C2.Cl (some centres undefined) |  | 8% | Decrease (Rattus norvegicus [12]): 10%
1500 nM | COc1ccc(OC)c2c1C[C@H](NCCC(c1ccccc1)c1ccccc1)[C@@H](O)C2.Cl | 19% | 15% | 
13300 nM | COc1ccc(OC)c2c1C[C@H](NCC(c1ccccc1)c1ccccc1)[C@@H](O)C2.Cl | 16% | 10% | 
23000 nM | COc1ccc(OC)c2c1C[C@H](NCCCc1c[nH]c3ccccc13)[C@@H](O)C2.Cl | 24% | 23% | 
2000 nM | COc1ccc(OC)c2c1C[C@H](NCCCCC(c1ccccc1)c1ccccc1)[C@@H](O)C2.Cl |  | 10% | Decrease (Rattus norvegicus [12]): 10%
1400 nM | COc1cc2c(cc1OC)C[C@H](O)[C@@H](NCCC1c3ccccc3-c3ccccc31)C2.Cl | 34% | 32% | 
400 nM | COc1cc2c(cc1OC)C[C@H](N(C)CCC(c1ccccc1)c1ccccc1)[C@@H](O)C2 | 19% | 11% | 
13500 nM | COc1ccc(OC)c2c1C[C@H](NCCCc1nc3ccccc3s1)[C@@H](O)C2.Cl | 16% | 16% | 
600 nM | COc1cc2c(cc1OC)C[C@H](O)[C@@H](NCCC(c1ccccc1)c1ccccc1OC)C2.Cl (some centres undefined) | 28% | 21% | 
200 nM | COc1cc2c(cc1OC)C[C@H](NCCC(c1ccccc1)c1ccccc1)[C@H](O)C2.Cl |  |  | Decrease (Rattus norvegicus [3]): 14%; Decrease (Rattus norvegicus [5]): 19%
2800 nM | COc1cc2c(cc1OC)C[C@H](OC(C)=O)[C@@H](NCCC(c1ccccc1)c1ccccc1)C2.Cl | 34% | 34% | 
21000 nM | COc1ccc(OC)c2c1C[C@H](NCCc1ccccc1)[C@@H](O)C2 |  |  | Decrease (Rattus norvegicus [13]): inactive; Decrease (Rattus norvegicus [14]): inactive
1800 nM | COc1cc2c(cc1OC)C[C@H](OC)[C@@H](NCCC(c1ccccc1)c1ccccc1)C2 |  |  | Decrease (Rattus norvegicus [15]): inactive; Decrease (Rattus norvegicus [16]): inactive
 | COc1ccc(OC)c2c1C[C@H](NCCC(C1CCCCC1)C1CCCCC1)[C@@H](O)C2.Cl | 23% | 27% | 
3600 nM | COc1ccc(OC)c2c1C[C@H](NCCCCc1ccccc1)[C@@H](O)C2.Cl | 23% | 26% | 
300 nM | Cl.O[C@H]1Cc2cc3c(cc2C[C@@H]1NCCC(c1ccccc1)c1ccccc1)OCO3 | 25% | 25% | 
